An excerpt weighted towards active compounds, which were near 4.7% of everything screened.
MrgX1 antagonist: antagonists of human MrgX1 receptor | B-score at 10 µM | 310,000 compounds, 1.3% hits | AID 588676 | MRGX1-HEK293 calcium flux, Fluo-4, BAM8-22 antagonism; hits give low values;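 active means calcium-response B-score plate-corrected more than 3 library SD below zero, starting fluorescence within 5 deviations, no agonist response on first addition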;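 further: peak minus trough fluorescence over baseline after final BAM8-22 challenge near maximal dose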
MrgX1 allo act: allosterically activates human MrgX1 receptor signaling | Q96LB2 | MrgX1-HEK293, Fluo-4 calcium flux, FDSS; hits give high values | B-score at 10 µM | 310,000 compounds, 0.63% hits | AID 588675;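 active means plate-corrected calcium response at least 3 library SD above typical, normal starting fluorescence, not activating the receptor alone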;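 further: compound read alongside a low EC10 to EC30 dose of BAM8-22 agonist; peak minus trough fluorescence over baseline measured at the second addition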
MrgX1 agonist: agonists of human MrgX1 receptor; Q96LB2; MrgX1-HEK293 cells, Fluo-4 calcium fluorescence, agonist mode; hits give high values; B-score at 10 µM; 310,000 compounds, 0.44% hits;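 active means calcium response B-score plate-corrected fluorescence ratio at least 3 library SD, with starting fluorescence B-score inside 5 SD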
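Material: MrgX1-expressing HEK293 cells; input: 15,000 cells per well; doses: test compound given as first of three sequential additions; schedule: overnight plating before 1 h dye loading; technique: Fluo-4 NW calcium-flux fluorescence, kinetic read; evaluation: baseline-normalised fluorescence change ratio, B-scored; control set: plate-wise positive and negative controls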
KCC2 mod: modulates chloride dependent transport by human KCC2. KCC2 cells, thallium flux FluoZin-2 fluorescence. B-score of Tl+ flux slope (higher = more flux/activation; lower = inhibition) at 10 µM. 190,000 compounds, 2.2% hits. AID 1456;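 active means thallium flux slope and its plate-corrected score both differing from the plate sample mean at a set confidence after two filtering rounds, in either direction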;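 further: slope of fluorescence scaled to starting intensity during 10 to 20 s after thallium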
Target sequence (Q9H2X9 whole entry, looked up): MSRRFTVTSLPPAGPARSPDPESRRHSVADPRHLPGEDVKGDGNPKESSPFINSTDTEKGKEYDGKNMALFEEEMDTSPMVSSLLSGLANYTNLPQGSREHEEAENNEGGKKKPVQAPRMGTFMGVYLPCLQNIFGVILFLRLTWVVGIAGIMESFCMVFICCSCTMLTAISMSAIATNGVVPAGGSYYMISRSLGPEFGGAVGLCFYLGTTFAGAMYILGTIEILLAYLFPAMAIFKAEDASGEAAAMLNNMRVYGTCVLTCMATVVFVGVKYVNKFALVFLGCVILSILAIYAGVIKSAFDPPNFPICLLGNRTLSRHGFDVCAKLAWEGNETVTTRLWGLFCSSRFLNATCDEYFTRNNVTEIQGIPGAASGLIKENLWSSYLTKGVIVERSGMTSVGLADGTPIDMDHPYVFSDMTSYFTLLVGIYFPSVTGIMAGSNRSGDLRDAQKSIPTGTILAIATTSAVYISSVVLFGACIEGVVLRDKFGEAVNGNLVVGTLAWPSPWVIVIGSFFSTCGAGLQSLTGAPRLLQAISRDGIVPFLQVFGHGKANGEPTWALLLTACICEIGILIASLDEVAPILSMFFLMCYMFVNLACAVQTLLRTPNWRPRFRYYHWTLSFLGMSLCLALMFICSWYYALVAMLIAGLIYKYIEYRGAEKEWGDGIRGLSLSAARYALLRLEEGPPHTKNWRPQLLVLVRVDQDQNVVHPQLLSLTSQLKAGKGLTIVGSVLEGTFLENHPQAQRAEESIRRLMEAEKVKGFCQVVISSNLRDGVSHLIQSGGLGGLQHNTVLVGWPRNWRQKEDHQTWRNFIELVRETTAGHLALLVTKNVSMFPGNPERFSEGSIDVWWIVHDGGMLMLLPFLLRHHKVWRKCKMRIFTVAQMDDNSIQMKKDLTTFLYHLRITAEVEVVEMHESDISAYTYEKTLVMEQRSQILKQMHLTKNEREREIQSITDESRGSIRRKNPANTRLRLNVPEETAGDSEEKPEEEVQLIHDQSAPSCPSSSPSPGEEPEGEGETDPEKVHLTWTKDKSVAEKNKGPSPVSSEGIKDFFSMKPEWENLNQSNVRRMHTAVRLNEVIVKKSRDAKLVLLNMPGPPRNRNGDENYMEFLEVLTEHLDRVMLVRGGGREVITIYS
RGS4 act: RGS4 potentiation or activation | HEK293 M3R/inducible RGS4, carbachol calcium flux Fluo4; hits give low values | B-score at 10 µM | 310,000 compounds, 0.92% hits;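 active means B-score of the integrated calcium signal more than 4 SD below the library mean, with starting fluorescence not abnormally high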;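 further: negative B-score means reduced calcium response which marks RGS4 activation or potentiation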
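System: HEK293 FlpIn-TREx cells, stable M3R, doxycycline-inducible RGS4. Timing: overnight RGS4 induction, 30 min dye load 37 °C, 20 min compound RT. Also added: carbachol, ECmax concentration. Measured by: Fluo4 fluorescence kinetic imaging of calcium. Evaluation: integrated calcium ratio converted to B score.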
RGS4 inh: human RGS4 inhibition | HEK293 M3R/RGS4 inducible, Fluo-4 calcium flux; hits give high values; triggered by carbachol at its EC20 | P49798 | 310,000 compounds, 0.45% hits | AID 463165 | B-score at 10 µM;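 active means B-score, a plate-corrected calcium signal, over three deviations above library mean, with baseline fluorescence within five deviations of library mean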;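 further: RGS4 expression induced by doxycycline in cells with stable M3 receptor; B-score is computed from the integrated fluorescence ratio over baseline after carbachol; higher B-score means a larger calcium signal and so more RGS4 inhibition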
* hit, by the source's call; i = inactive; . = not tested or not shown; ! = a repeat was not active.

SMILES	MrgX1 antagonist	MrgX1 allo act	MrgX1 agonist	KCC2 mod	RGS4 act	RGS4 inh
O=C(c1ccccc1[N+](=O)[O-])N1N=C(c2ccccc2)CC1(O)C(F)(F)F (centres undefined)	i	i	i	.	-9.28*	i
O=C(NC(=S)N1CCCCC1c1cccnc1)c1ccc(F)cc1 (centres undefined)	i	i	i	.	i	i
CC1(C)N=C(SCC(=O)Nc2ccc(Cl)cc2)C(c2ccccc2)=N1	i	i	i	-0.779	i	i
CCCCN(C(=O)c1cccc(S(=O)(=O)N2CCOCC2)c1)c1c(N)n(CCC)c(=O)[nH]c1=O	i	9.4*	i	0.72	i	i
COc1ccc(NC(=O)COC(=O)c2cccc(S(=O)(=O)N(C)C)c2)cc1	.	.	.	-0.0201	.	.
N#C/C(=C\c1ccccc1)C(=O)Nc1nncs1	i	8.03*	i	-0.0624	i	i
O=C(Cc1csc(NC(=O)Nc2ccc(Cl)cc2)n1)NCc1ccccn1	i	i	i	.	i	i
COCCCNC(=O)c1cc2c(=O)n3cc(C)ccc3nc2nc1NCC1CCCO1 (centres undefined)	-7.55*	i	i	0.168	i	i
Cc1c(NC(=O)Nc2ccc(Cl)cc2)c(=O)n(-c2ccccc2)n1C	-5.95*	i	i	.	i	i
CCCCn1c(SCC(=O)/C(C#N)=C(\C)N)nc2ccccc2c1=O	i	i	i	24*	i	i
COc1cc(/C=N\Nc2nc3ccccc3o2)cc(OC)c1OC	-6.61*	i	i	-0.88	i	i
Cc1ccc(-n2c(SCC(=O)NNC(=S)Nc3ccccc3)nc3ccccc3c2=O)cc1	i	7.43*	i	0.212	i	i
CCNC(=S)N(Cc1cc2cc(C)c(C)cc2[nH]c1=O)C1CCCC1	i	i	i	-0.54	i	i
Cc1sc(NC(=O)/C=C/c2ccco2)c(C(=O)O)c1C	i	i	i	0.67	i	i
Cc1ccc(C(=O)Nc2ccccc2C(=O)NCc2ccco2)cc1S(=O)(=O)N1CCCCC1	i	i	i	1.49	i	i
COCCCN1C(=O)C(=O)/C(=C(/O)c2ccc(S(=O)(=O)N3CCCCC3)cc2)C1c1ccc(O)cc1 (centres undefined)	i	i	i	.	i	i
CCC(C)N1C(=O)/C(=C/c2c(NCCCOC(C)C)nc3c(C)cccn3c2=O)SC1=S (centres undefined)	-11.1*	i	i	-0.121	.	.
COc1ccc(-n2cccc2C=O)cc1	i	i	i	1.07	i	i
NC(=O)c1sc2nc(-c3cccs3)ccc2c1N	i	i	i	.	i	i
O=C(NC(=S)N1CCCC1)c1ccc(Cl)cc1Cl	i	i	i	.	i	i
CC1CC1C(=O)OCC(=O)NNC(=O)COc1ccc(Br)cc1 (centres undefined)	-6.49*	i	i	.	i	i
Cc1cc(C)n(CC(=O)N/N=C/c2cccs2)n1	-4.62*	i	i	0.0266	i	i
O=C1CC(c2ccc(O)cc2)Oc2cc(O)cc(O)c21 (centres undefined)	i	i	i	-0.024	i	i
O=Cc1ccc(Oc2ccc(F)cc2)nc1	-4.52*	i	i	0.639	i	i
CCN(CC)C(=S)NC(=O)c1ccc(Cl)cc1Cl	i	i	i	11.7*	i	i
SMILES	MrgX1 antagonist	MrgX1 allo act	MrgX1 agonist	KCC2 mod	RGS4 act	RGS4 inh
COc1ccccc1NC(=O)c1c(NC(=O)CCC(=O)O)sc2c1CCCCC2	i	i	i	0.0801	i	i
CCOC(=O)C1=C(CSc2nc3c(cc2C#N)CN(C)CC3)OC(N)=C(C#N)C1c1ccccc1 (centres undefined)	i	i	i	.	.	.
O=P(CCCCCCCCCP(=O)(c1ccccc1)c1ccccc1)(c1ccccc1)c1ccccc1	i	i	i	-2.99*	-7.04*	i
COc1ccc(C(=O)Nc2c(N)nc[nH]c2=O)cc1	i	i	i	.	i	i
CC(=O)Oc1ccc(Cl)cc1/C=C/c1ccc2ccccc2n1	i	i	i	-0.177	i	i
COC(=O)C1=C(N)Oc2cc(C)[nH]c(=O)c2C1c1ccccc1OC (centres undefined)	i	i	i	0.527	i	i
O=C(N/N=C/c1cc(Cl)cc([N+](=O)[O-])c1O)c1cc(-c2ccccn2)nc2ccccc12	-5.54*	i	i	-1.67	i	i
COC(=O)c1sc(NC(=S)NC(=O)c2ccccc2)nc1C	i	i	i	35.3*	i	i
CC1(C)N=C(SCC(=O)Nc2ccc(Cl)cc2)C(c2ccc(Cl)cc2)=N1	i	i	i	0.477	-7.95*	i
O=C(c1cccc(N2C(=O)C3C4C=CC(C4)C3C2=O)c1)N1CCN(c2ccccc2F)CC1 (centres undefined)	i	i	i	.	i	i
CCc1noc(C)c1C(=O)N(C)CC(=O)Nc1ccc(OC)cc1	i	i	i	.	i	i
CC/C(=N\NC(=S)Nc1cc(C)ccc1C)c1ccc(OC(F)F)cc1	i	i	i	7.67*	i	i
COc1cccc(NC(=O)c2nc(SC)ncc2Cl)c1	i	i	i	.	i	i
O=C(Nc1nnc(-c2ccc(Cl)cc2)o1)C1=COCCO1	i	i	i	9.45*	i	i
OCCNc1c2ccccc2nc2c(F)c(F)c(F)c(F)c12	-8*	i	i	-1.02	i	i
Cc1ccc(C2CC(=O)NC(SCc3ccccc3)=C2C#N)o1 (centres undefined)	i	i	29.6*	.	i	i
Cn1c(=O)c(C(=O)NNC(=O)c2ccccc2Cl)c(O)c2ccccc21	i	i	29.2*	.	i	i
COc1cccc(CN2C(=O)C(C)N(C(=O)c3ccccc3)c3ccccc32)c1 (centres undefined)	i	i	i	.	i	i
COc1ccc(C)cc1Nc1nc(N)c2cc(OC)c(OC)cc2n1	-4.55*	i	i	.	i	i
